Measured values pooled from the literature.
Each line is one published result; the experiments were not run side by side. pIC50: −log10 of the molar value.

Compound	target or system	assay	test system	conditions	measurement	value
C[C@@H](Nc1cc(F)cc(F)c1)c1cc(C(=O)N(C)C)cc2c(=O)cc(N3CCOCC3)oc12			human, plasma	oral, 30 mg, patients	Tmax	1.53 h
CC(=O)O[C@@H]1c2c(ccc3ccc(=O)oc23)OC(C)(C)[C@@H]1OC(=O)C1(C)OC1C (stereo partly drawn)	RD	cell growth or viability, WST-1			pIC50	4.37
CCOC(=O)[C@@]12C[C@@H]1[C@@H](n1ccc3c(NC)nc(C#Cc4ccc(Cl)s4)nc31)[C@H](O)[C@@H]2O			male Sprague-Dawley rat, plasma	oral, 1 mg/kg	MRT	2.34 h
CCOC(=O)CC1SC(=NN=Cc2ccc(O)c(OC)c2)NC1=O (stereo not drawn)	LLC-MK2	cell growth or viability, MTT		96 h, pH 7.2	CC50	545 µM
CC(C)n1cc(C#N)c2cc(-n3cc(C(=O)O)cn3)ccc21			human, plasma	oral, 400 mg, single dose, fasted, healthy volunteers	Tmax	3 h
COC(=O)[C@]1(O)C[C@@H](O)[C@@H](O)[C@H](OC(=O)/C=C/c2ccc(O)c(O)c2)C1	RD	cell growth or viability, WST-1			pIC50	4.44
CCOC(=O)CC1SC(=NN=Cc2ccccc2Cl)NC1=O (stereo not drawn)	LLC-MK2	cell growth or viability, MTT		96 h, pH 7.2	CC50	229 µM
C=C1CC[C@@H]2[C@](C)(CO)[C@H](O)CC[C@@]2(C)[C@@H]1C/C=C1/C(=O)OC[C@H]1O	UDP-glucuronosyltransferase 2B7 (UGT2B7, Homo sapiens, UniProt P16662)	enzyme activity, inhibitor		100 µM, pH 7.4	inhibition	94%
CCOC(=O)CC1SC(=NN=Cc2ccccc2[N+](=O)[O-])NC1=O (stereo not drawn)	LLC-MK2	cell growth or viability, MTT		96 h, pH 7.2	CC50	577 µM
C/C=C(/C)C(=O)O[C@@H]1[C@H](OC(C)=O)c2c(ccc3ccc(=O)oc23)OC1(C)C	RD	cell growth or viability, WST-1			pIC50	4.35
CCOC(=O)CC1SC(=NN=Cc2cccc(Br)c2)NC1=O (stereo not drawn)	LLC-MK2	cell growth or viability, MTT		96 h, pH 7.2	CC50	446 µM
COc1cccc(OC)c1-c1cc(C(=O)NC2(C(=O)O)C3CC4CC(C3)CC2C4)nn1-c1ccc(C(=O)N(C)CCCN(C)CCCN(C)C(=O)CN2CCN(CC(=O)[O-])CCN(CC(=O)[O-])CCN(CC(=O)[O-])CC2)cc1C(C)C.[177Lu+3] (stereo not drawn)	HT-29		brain	intravenous, 4 h, tumour-bearing	tracer uptake	0.22 %ID/g
